Converted amounts (≈) assume the structure as drawn.
Assays:
Escherichia coli [1] = test: Antibacterial activity against Escherichia coli at 160 ug/ml after 24 hrs by Oxford cup assay; type: functional; settings: read-out: IZ
Outline: (§1)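 Oxford cup diffusion: saline inoculum set by McFarland standard, spread on nutrient agar plates. […] Inhibition zone measured after 24 h at 37 °C; triplicate.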

[2] = Tmax in Sprague-Dawley rat at 15 mg/kg, po; type: ADME, organism-based; parameters: dose 15 mg/kg, route oral; settings: in vivo
Outline: (§2)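 Male SD rats, 220−250 g, 6−8 weeks old, n = 3, fasted overnight and for 6 h after dosing. Dosed in 5% Tween in water, 5 mg/kg iv or 15 mg/kg po. Serial retrobulbar blood samples into EDTA-K₂ tubes; plasma levels by HPLC. Parameters from mean plasma concentration by noncompartmental analysis.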

Streptococcus agalactiae [3] = test: Antibacterial activity against Streptococcus agalactiae after 48 hrs by agar dilution method; type: functional
Outline: (§3)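 Agar dilution per NCCLS on Mueller–Hinton agar; compound in DMSO/water, 2-fold serial dilutions in distilled water, 2 mL dilution mixed into 18 mL hot agar. Clinical isolates from blood slants, adjusted to about 10⁵−10⁶ cfu/mL in 0.90% saline; 10 μL spotted. Incubated 36.5 °C for 48 h; MIC = lowest concentration giving complete growth inhibition. Triplicate runs.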

[4] = Cmax in Sprague-Dawley rat at 5 mg/kg, iv; type: ADME, organism-based; parameters: dose 5 mg/kg, route intravenous; settings: in vivo; outline: as §2
Rattus norvegicus = test: Volume of distribution at steady state in Sprague-Dawley rat at 15 mg/kg, po; type: ADME, organism-based; parameters: dose 15 mg/kg, route oral; settings: in vivo; outline: as §2
[5] = Cmax in Sprague-Dawley rat at 15 mg/kg, po; type: ADME, organism-based; parameters: dose 15 mg/kg, route oral; settings: in vivo; outline: as §2
[6] = Tmax in Sprague-Dawley rat at 5 mg/kg, iv; type: ADME, organism-based; parameters: dose 5 mg/kg, route intravenous; settings: in vivo; outline: as §2
[7] = system: Staphylococcus epidermidis; test: Antibacterial activity against methicillin-resistant Staphylococcus epidermidis after 48 hrs by agar dilution method; type: functional
Outline: (§4)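 Agar dilution per NCCLS using clinical isolates. Compound DMSO/water solutions are 2-fold serially diluted in water, then mixed 1:10 into hot Mueller–Hinton agar. Inocula come from blood slants, adjusted to about 10⁵−10⁶ cfu/mL in 0.90% saline, and spotted at 10 μL. Plates incubated at 36.5 °C for 48 h. MIC is the lowest concentration giving complete growth inhibition. Run in triplicate at pH 7.40.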

Streptococcus agalactiae [8] = test: Antibacterial activity against Streptococcus agalactiae at 320 ug/ml after 24 hrs by Oxford cup assay; type: functional; settings: read-out: IZ; outline: as §1
[9] = AUC (0 to infinity) in Sprague-Dawley rat at 15 mg/kg, po; type: ADME, organism-based; parameters: time infinity, dose 15 mg/kg, route oral; settings: plasma; outline: as §2
[10] = Oral bioavailability in Sprague-Dawley rat at 15 mg/kg; type: ADME, organism-based; settings: in vivo; outline: as §2
Staphylococcus aureus [11] = test: Antibacterial activity against methicillin-resistant Staphylococcus aureus at 160 ug/ml after 24 hrs by Oxford cup assay; type: functional; settings: read-out: IZ
Outline: (§5)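 Oxford cup diffusion using clinical isolates. Inocula are made in 0.9% saline to a McFarland standard and spread on nutrient agar. […] Inhibition zone diameter is measured after 24 h at 37 °C. Run in triplicate.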

[12] = Elimination half life in Sprague-Dawley rat at 15 mg/kg, po; type: ADME, organism-based; parameters: dose 15 mg/kg, route oral; settings: in vivo, read-out: beta t1/2 (converted); outline: as §2
[13] = Mean residence time in Sprague-Dawley rat at 5 mg/kg, iv; type: ADME, organism-based; parameters: dose 5 mg/kg, route intravenous; settings: in vivo; outline: as §2
[14] = Clearance in Sprague-Dawley rat at 5 mg/kg, iv; type: ADME, organism-based; parameters: dose 5 mg/kg, route intravenous; settings: in vivo; outline: as §2
Escherichia coli [15] = test: Antibacterial activity against Escherichia coli at 320 ug/ml after 24 hrs by Oxford cup assay; type: functional; settings: read-out: IZ; outline: as §1
[16] = system: Staphylococcus epidermidis; test: Antibacterial activity against methicillin-resistant Staphylococcus epidermidis at 320 ug/ml after 24 hrs by Oxford cup assay; type: functional; settings: read-out: IZ; outline: as §5
Escherichia coli [17] = test: Antibacterial activity against Escherichia coli after 48 hrs by agar dilution method; type: functional; outline: as §3
Streptococcus agalactiae [18] = test: Antibacterial activity against Streptococcus agalactiae at 160 ug/ml after 24 hrs by Oxford cup assay; type: functional; settings: read-out: IZ; outline: as §1
[19] = Clearance in Sprague-Dawley rat at 15 mg/kg, po; type: ADME, organism-based; parameters: dose 15 mg/kg, route oral; settings: in vivo; outline: as §2
[20] = Mean residence time in Sprague-Dawley rat at 15 mg/kg, po; type: ADME, organism-based; parameters: dose 15 mg/kg, route oral; settings: in vivo; outline: as §2
[21] = AUC (0 to infinity) in Sprague-Dawley rat at 5 mg/kg, iv; type: ADME, organism-based; parameters: time infinity, dose 5 mg/kg, route intravenous; settings: plasma; outline: as §2
[22] = Volume of distribution at steady state in Sprague-Dawley rat at 5 mg/kg, iv; type: ADME, organism-based; parameters: dose 5 mg/kg, route intravenous; settings: in vivo, read-out: Vdss; outline: as §2
[23] = system: Staphylococcus epidermidis; test: Antibacterial activity against methicillin-resistant Staphylococcus epidermidis at 160 ug/ml after 24 hrs by Oxford cup assay; type: functional; settings: read-out: IZ; outline: as §5
Staphylococcus aureus [24] = test: Antibacterial activity against methicillin-resistant Staphylococcus aureus at 320 ug/ml after 24 hrs by Oxford cup assay; type: functional; settings: read-out: IZ; outline: as §5
Staphylococcus aureus [25] = test: Antibacterial activity against methicillin-resistant Staphylococcus aureus after 48 hrs by agar dilution method; type: functional; outline: as §4
[26] = Elimination half life in Sprague-Dawley rat at 5 mg/kg, iv; type: ADME, organism-based; parameters: dose 5 mg/kg, route intravenous; settings: in vivo, read-out: beta t1/2 (converted); outline: as §2
[27] = Oral bioavailability in chicken; type: ADME, organism-based, Gallus gallus; settings: in vivo
[28] = Oral bioavailability in duck; type: ADME, organism-based; settings: anas platyrhynchos, in vivo

## C=C[C@]1(C)C[C@@H](OC(=O)CSc2nnc(NC(=O)CN3CCCCC3)s2)[C@]2(C)[C@H](C)CC[C@]3(CCC(=O)[C@H]32)[C@@H](C)[C@@H]1O
Escherichia coli [1]
  zone of inhibition at 160 µg/mL: 11.7 mm
[2]
  Tmax: 45 min
Streptococcus agalactiae [3]
  MIC: 0.5 µg/mL (≈ 0.808 µM)
[4]
  Cmax: 11300 ng/mL
Rattus norvegicus
  Vdss: 4.91 L/kg
[5]
  Cmax: 4650 ng/mL
[6]
  Tmax: 4.8 min
[7]
  MIC: 1 µg/mL (≈ 1.62 µM)
Streptococcus agalactiae [8]
  zone of inhibition at 320 µg/mL: 17.7 mm
[9]
  AUC(0-inf): 24100 ng·h/mL
[10]
  bioavailability: 39.7%
Staphylococcus aureus [11]
  zone of inhibition at 160 µg/mL: 13.8 mm
[12]
  half-life: 359 min
[13]
  MRT: 2.88 h
[14]
  clearance: 5.9 mL/min/kg
Escherichia coli [15]
  zone of inhibition at 320 µg/mL: 13.3 mm
[16]
  zone of inhibition at 320 µg/mL: 17.4 mm
Escherichia coli [17]
  MIC: 16 µg/mL (≈ 25.9 µM)
Streptococcus agalactiae [18]
  zone of inhibition at 160 µg/mL: 13.5 mm
[19]
  CL/F: 10.4 mL/min/kg
[20]
  MRT: 7.91 h
[21]
  AUC(0-inf): 14100 ng·h/mL
[22]
  Vd: 1.02 L/kg
[23]
  zone of inhibition at 160 µg/mL: 14.5 mm
Staphylococcus aureus [24]
  zone of inhibition at 320 µg/mL: 18.8 mm
Staphylococcus aureus [25]
  MIC: 0.5 µg/mL (≈ 0.808 µM)
[26]
  half-life: 233 min

## C=C[C@]1(C)C[C@@H](OC(=O)CSC(C)(C)CNC(=O)[C@H](N)C(C)C)[C@]2(C)[C@H](C)CC[C@]3(CCC(=O)[C@H]32)[C@@H](C)[C@@H]1O [VALNEMULIN]
[27]
  bioavailability: 74%
[28]
  bioavailability: 36.7%

## C=C[C@]1(C)C[C@@H](OC(=O)CSc2nnc(NC(=O)c3ccc(Cl)cc3)s2)[C@]2(C)[C@H](C)CC[C@]3(CCC(=O)[C@H]32)[C@@H](C)[C@@H]1O
Escherichia coli [1]
  zone of inhibition at 160 µg/mL: 0 mm
Streptococcus agalactiae [3]
  MIC: 4 µg/mL (≈ 6.33 µM)
[7]
  MIC: 4 µg/mL (≈ 6.33 µM)
Streptococcus agalactiae [8]
  zone of inhibition at 320 µg/mL: 13.4 mm
Staphylococcus aureus [11]
  zone of inhibition at 160 µg/mL: 11.9 mm
Escherichia coli [15]
  zone of inhibition at 320 µg/mL: 10 mm
[16]
  zone of inhibition at 320 µg/mL: 14.1 mm
Escherichia coli [17]
  MIC: ≥ 64 µg/mL
Streptococcus agalactiae [18]
  zone of inhibition at 160 µg/mL: 11.4 mm
[23]
  zone of inhibition at 160 µg/mL: 11.3 mm
Staphylococcus aureus [24]
  zone of inhibition at 320 µg/mL: 13.7 mm
Staphylococcus aureus [25]
  MIC: 4 µg/mL (≈ 6.33 µM)

## C=C[C@]1(C)C[C@@H](OC(=O)CSc2nnc(N)s2)[C@]2(C)[C@H](C)CC[C@]3(CCC(=O)[C@H]32)[C@@H](C)[C@@H]1O
Escherichia coli [1]
  zone of inhibition at 160 µg/mL: 12.4 mm
[2]
  Tmax: 45 min
Streptococcus agalactiae [3]
  MIC: 0.25 µg/mL (≈ 0.506 µM)
[4]
  Cmax: 13600 ng/mL
Rattus norvegicus
  Vdss: 5.14 L/kg
[5]
  Cmax: 3070 ng/mL
[6]
  Tmax: 4.8 min
[7]
  MIC: 1 µg/mL (≈ 2.03 µM)
Streptococcus agalactiae [8]
  zone of inhibition at 320 µg/mL: 17.3 mm
[9]
  AUC(0-inf): 24600 ng·h/mL
[10]
  bioavailability: 35.8%
Staphylococcus aureus [11]
  zone of inhibition at 160 µg/mL: 13 mm
[12]
  half-life: 364 min
[13]
  MRT: 2.84 h
[14]
  clearance: 5.41 mL/min/kg
Escherichia coli [15]
  zone of inhibition at 320 µg/mL: 14.3 mm
[16]
  zone of inhibition at 320 µg/mL: 15.2 mm
Escherichia coli [17]
  MIC: 8 µg/mL (≈ 16.2 µM)
Streptococcus agalactiae [18]
  zone of inhibition at 160 µg/mL: 15 mm
[19]
  CL/F: 10.2 mL/min/kg
[20]
  MRT: 8.42 h
[21]
  AUC(0-inf): 15400 ng·h/mL
[22]
  Vd: 0.92 L/kg
[23]
  zone of inhibition at 160 µg/mL: 12.8 mm
Staphylococcus aureus [24]
  zone of inhibition at 320 µg/mL: 15.6 mm
Staphylococcus aureus [25]
  MIC: 0.5 µg/mL (≈ 1.01 µM)
[26]
  half-life: 204 min

## C=C[C@]1(C)C[C@@H](OC(=O)CSc2nnc(NC(=O)CN3CCOCC3)s2)[C@]2(C)[C@H](C)CC[C@]3(CCC(=O)[C@H]32)[C@@H](C)[C@@H]1O
Escherichia coli [1]
  zone of inhibition at 160 µg/mL: 0 mm
Streptococcus agalactiae [3]
  MIC: 4 µg/mL (≈ 6.44 µM)
[7]
  MIC: 8 µg/mL (≈ 12.9 µM)
Streptococcus agalactiae [8]
  zone of inhibition at 320 µg/mL: 13.2 mm
Staphylococcus aureus [11]
  zone of inhibition at 160 µg/mL: 13.4 mm
Escherichia coli [15]
  zone of inhibition at 320 µg/mL: 11.9 mm
[16]
  zone of inhibition at 320 µg/mL: 10.8 mm
Escherichia coli [17]
  MIC: ≥ 64 µg/mL
Streptococcus agalactiae [18]
  zone of inhibition at 160 µg/mL: 10.9 mm
[23]
  zone of inhibition at 160 µg/mL: 0 mm
Staphylococcus aureus [24]
  zone of inhibition at 320 µg/mL: 15.4 mm
Staphylococcus aureus [25]
  MIC: 1 µg/mL (≈ 1.61 µM)

## C=C[C@]1(C)C[C@@H](OC(=O)CSc2nnc(NC(=O)CN3CCCC3)s2)[C@]2(C)[C@H](C)CC[C@]3(CCC(=O)[C@H]32)[C@@H](C)[C@@H]1O
Escherichia coli [1]
  zone of inhibition at 160 µg/mL: 9.86 mm
Streptococcus agalactiae [3]
  MIC: 2 µg/mL (≈ 3.31 µM)
[7]
  MIC: 4 µg/mL (≈ 6.61 µM)
Streptococcus agalactiae [8]
  zone of inhibition at 320 µg/mL: 13.8 mm
Staphylococcus aureus [11]
  zone of inhibition at 160 µg/mL: 13.1 mm
Escherichia coli [15]
  zone of inhibition at 320 µg/mL: 11.1 mm
[16]
  zone of inhibition at 320 µg/mL: 12.8 mm
Escherichia coli [17]
  MIC: 32 µg/mL (≈ 52.9 µM)
Streptococcus agalactiae [18]
  zone of inhibition at 160 µg/mL: 12.8 mm
[23]
  zone of inhibition at 160 µg/mL: 10.5 mm
Staphylococcus aureus [24]
  zone of inhibition at 320 µg/mL: 13.2 mm
Staphylococcus aureus [25]
  MIC: 4 µg/mL (≈ 6.61 µM)

— ChEMBL document CHEMBL3286209, “Synthesis and biological activities of novel pleuromutilin derivatives with a substituted thiadiazole moiety as potent drug-resistant bacteria inhibitors” (J Med Chem, 2014)
